Data: ChEMBL document CHEMBL1681731, “Synthesis, in vitro anti-inflammatory and cytotoxic evaluation, and mechanism of action studies of 1-benzoyl-β-carboline and 1-benzoyl-3-carboxy-β-carboline derivatives” (Bioorg Med Chem, 2011)
Activity calls are given as the source filed them. The calls are words filed in the database; no cut-off is given here.

Tests used:
RAW264.7 [1] = assay: Inhibition of lipopolysaccharide/interferon gamma-induced COX2 expression in mouse RAW264.7 cells by Western blot analysis; assay type: functional, cell-based
Procedure, shortened: (§1)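 RAW 264.7 cells lysed in ice-cold RIPA buffer (25 mM Tris–HCl pH 7.2, SDS, Triton, deoxycholate, protease/phosphatase inhibitors). Protein assayed, run on 7.5% SDS-PAGE and transferred to nitrocellulose. Probed for iNOS or COX2 with HRP-anti-IgG secondary, detected by ECL. Blot re-probed for α-tubulin.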

A549 = assay: Cytotoxicity activity against human A549 cells assessed as growth inhibition at 10 ug/ml after 72 hrs sulforhodamine B assay; assay type: functional; conditions: A549, 72 h
Procedure, shortened: (§2)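 Cells kept in RPMI-1640/10% FBS with antibiotics at 37 °C, 5% CO2. Trypsinized cells seeded and given compound from DMSO-diluted stock. Incubated 72 h, then fixed with 10% TCA. Stained 10 min with 0.4% sulforhodamine B in 1% HOAc, washed, dye dissolved in 10 mM Trizma. A515 read; growth relative to net protein increase of controls.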

DU-145 = assay: Cytotoxicity activity against human DU145 cells assessed as growth inhibition at 10 ug/ml after 72 hrs sulforhodamine B assay; assay type: functional; conditions: DU-145, 72 h; procedure, shortened: as §2
[2] = Antiinflammatory activity against human neutrophil assessed as inhibition of N-formyl-l-methionyl phenylalanine/cytochalasin B-induced elastase release; assay type: functional, cell-based
Procedure, shortened: (§3)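 Neutrophils (6 × 10^5/mL) supplemented with 100 µM MeO-Suc-Ala-Ala-Pro-Val-p-nitroanilide, equilibrated 2 min at 37 °C, then given drug or 0.1% DMSO vehicle for 5 min. Activated with 100 nM FMLP plus 0.5 µg/mL cytochalasin B. Absorbance at 405 nm followed continuously. Release expressed as percent of drug-free activated control. IC50 computed; mean ± SEM, n = 3.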

RAW264.7 [3] = assay: Antiinflammatory activity against mouse RAW264.7 cells assessed as reduction of lipopolysaccharide/interferon-gamma induced PGE2 production at 3 uM after 18 hrs; assay type: functional; conditions: RAW264.7, 18 h
Procedure, shortened: (§4)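 RAW 264.7 macrophages (passages 9–20) stimulated with LPS/IFN-γ; compound tested at 1, 3 and 10 µM. Supernatant PGE2 measured by competitive EIA: anti-PGE2 antibody plus peroxidase-PGE2 tracer, 1 h RT; TMB/H2O2 30 min; H2SO4 stop; A450. Results given as % inhibition.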

KB = assay: Cytotoxicity activity against human KB cells assessed as growth inhibition at 10 ug/ml after 72 hrs sulforhodamine B assay; assay type: functional; procedure, shortened: as §2
RAW264.7 [4] = assay: Antiinflammatory activity against mouse RAW264.7 cells assessed as reduction of lipopolysaccharide/interferon-gamma induced PGE2 production at 1 uM by EIA; assay type: functional; procedure, shortened: as §4
RAW264.7 [5] = assay: Inhibition of lipopolysaccharide/interferon gamma-induced iNOS expression in mouse RAW264.7 cells by Western blot analysis; assay type: functional, cell-based; procedure, shortened: as §1
[6] = Therapeutic index, ratio of CC50 for mouse […] cells to EC50 for inhibition of lipopolysaccharide/interferon-gamma induced nitric oxide production in mouse […] cells; assay type: cell-based; conditions: read-out: TI
[7] = Antiinflammatory activity against mouse […] cells assessed as inhibition of lipopolysaccharide/interferon-gamma induced nitric oxide production; assay type: functional, cell-based; conditions: Mus musculus; read-out: EC50
Procedure, shortened: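 RAW 264.7 cells in DMEM/10% FCS, passages 9–20. Nitrite induced by LPS (1 µg/mL) plus IFN-γ (50 U/mL) for 18 h with or without compound. Griess reagent (1% sulfanilamide, 0.1% naphthylenediamine in 5% H3PO4) read at OD550. EC50 calculated.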

[8] = (§5) Cytotoxicity against mouse […] cells by MTT assay; assay type: functional
Procedure, shortened: (§6)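 Viability of RAW 264.7 cells taken as mitochondrial reduction of MTT to formazan. Formazan read at OD550.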

[9] = Antiinflammatory activity against human neutrophil assessed as inhibition of N-formyl-l-methionyl phenylalanine/cytochalasin B-induced superoxide anion generation by spectrophotometry; assay type: functional, cell-based
Procedure, shortened: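 Ferricytochrome c (0.5 mg/mL) reduction, SOD-inhibitable, with 1 mM Ca2+. Neutrophils (6 × 10^5 cells/mL) equilibrated 2 min at 37 °C, then drug or 0.1% DMSO for 5 min. Cytochalasin B 1 µg/mL preincubation, then 100 nM FMLP for 3 min. A550 monitored continuously with stirring. IC50 computed; mean ± SEM, n = 3.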

[10] = Cytotoxicity activity against human KBVIN cells assessed as growth inhibition at 10 ug/ml after 72 hrs sulforhodamine B assay; assay type: functional; procedure, shortened: as §2
RAW264.7 [11] = assay: Antiinflammatory activity against mouse RAW264.7 cells assessed as reduction of lipopolysaccharide/interferon-gamma induced PGE2 production at 10 uM after 18 hrs; assay type: functional; conditions: RAW264.7, 18 h; procedure, shortened: as §4
Mus musculus = species: Mus musculus; assay: as §5; assay type: functional; procedure, shortened: as §6
[12] = system: Radical scavenging activity; assay: Antioxidant activity assessed as residual DPPH radical scavenging activity; assay type: functional
Neutrophil [13] = assay: Antiinflammatory activity against human neutrophil assessed as inhibition of N-formyl-l-methionyl phenylalanine-induced phosphorylation of AKT by Western blot analysis; assay type: functional, cell-based
Procedure, shortened: (§7)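 Neutrophils given drug for 5 min at 37 °C, then FMLP (0.1 µM) for 0.5 min. Stopped on ice and centrifuged at 4 °C. Pellets lysed in HEPES pH 7.4 Triton buffer with phosphatase and protease inhibitors; 14,000 g 20 min spin. Lysate proteins run on 12% SDS-PAGE, immunoblotted, detected by ECL.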

Neutrophil [14] = assay: Antiinflammatory activity against human neutrophil assessed as inhibition of N-formyl-l-methionyl phenylalanine-induced phosphorylation of JNK by Western blot analysis; assay type: functional, cell-based; procedure, shortened: as §7
[15] = Antiinflammatory activity against cytochalasin B pretreated human neutrophil assessed as inhibition of elastase release; assay type: functional; procedure, shortened: as §3

| SMILES | Activity (RAW264.7 [1]) | GI50 (A549) | GI50 (DU-145) | IC50 [2] | inhibition at 3 µM (RAW264.7 [3]) | GI50 (KB) | inhibition at 1 µM (RAW264.7 [4]) | Activity (RAW264.7 [5]) | selectivity ratio [6] | EC50 [7] | CC50 [8] | IC50 [9] | GI50 [10] | inhibition at 10 µM (RAW264.7 [11]) | CC50 (Mus musculus) | Activity [12] | inhibition (Neutrophil [13]) | inhibition (Neutrophil [14]) | INH [15] |
| --- | --- | --- | --- | --- | --- | --- | --- | --- | --- | --- | --- | --- | --- | --- | --- | --- | --- | --- | --- |
| Cc1cccc(C(=O)c2nccc3c2[nH]c2ccccc23)c1 | Active | > 40 µM | > 40 µM | > 30 µM | 100% | > 40 µM | 97% | Active | 120 | 0.2 µM | 23.7 µM | > 30 µM | > 40 µM | – | – | – | – | – | – |
| CC(=O)c1nc(C(=O)O)cc2c1[nH]c1ccccc12 | – | > 40 µM | > 40 µM | > 30 µM | 0% | > 40 µM | 0% | – | – | 0.25 µM | – | > 30 µM | > 40 µM | 0% | Non-toxic | – | – | – | – |
| O=C(O)c1cc2c([nH]c3ccccc32)c(C(=O)c2ccc([N+](=O)[O-])cc2)n1 | – | > 40 µM | > 40 µM | 6.21 µM | 92% | > 40 µM | 0% | – | 5 | 2.94 µM | 15 µM | 6.65 µM | > 40 µM | 100% | – | inactive | – | – | – |
| O=C(O)c1cc2c([nH]c3ccccc32)c(C(=O)c2cccc(Br)c2)n1 | Active | > 40 µM | > 40 µM | 2.78 µM | 100% | > 40 µM | 100% | Active | 51 | 0.57 µM | 29.4 µM | 2.05 µM | > 40 µM | – | – | inactive | Active | Active | – |
| O=C(O)c1cc2c([nH]c3ccccc32)c(C(=O)c2ccccc2[N+](=O)[O-])n1 | – | > 40 µM | > 40 µM | 13.2 µM | 97% | > 40 µM | 0% | – | 4 | 2.88 µM | 12.8 µM | 17.6 µM | > 40 µM | 100% | – | inactive | – | – | – |
| O=C(O)c1cc2c([nH]c3ccccc32)c(C(=O)c2ccccc2)n1 | – | > 40 µM | > 40 µM | 13.4 µM | 12% | > 40 µM | 0% | – | 155 | 3.65 µM | 564 µM | 17.7 µM | > 40 µM | 90% | – | inactive | – | – | – |
| Cc1ccc(C(O)c2nccc3c2[nH]c2ccccc23)cc1 (stereo not given) | – | 26.6 µM | 13.8 µM | > 30 µM | 29% | 20.6 µM | 15% | – | > 100 | 4.94 µM | – | > 30 µM | 9.29 µM | – | Non-toxic | – | – | – | – |
| Cc1ccccc1C(=O)c1nc(C(=O)O)cc2c1[nH]c1ccccc12 | – | > 40 µM | > 40 µM | 14.8 µM | 82% | > 40 µM | 0% | – | > 2000 | 2.58 µM | – | 5.36 µM | > 40 µM | 100% | – | inactive | – | – | – |
| O=C(O)c1cc2c([nH]c3ccccc32)c(C(=O)c2ccccc2Br)n1 | – | > 40 µM | > 40 µM | 3.07 µM | 78% | > 40 µM | 0% | – | 75 | 6.96 µM | 524 µM | 5.33 µM | > 40 µM | 96% | – | inactive | – | – | – |
| COc1cccc(C(=O)c2nccc3c2[nH]c2ccccc23)c1 | – | > 40 µM | > 40 µM | – | 71% | > 40 µM | 0% | – | 6 | 2.96 µM | 16.3 µM | > 30 µM | > 40 µM | 98% | – | – | – | – | 13.2 µM |
| CC(=O)c1nccc2c1[nH]c1ccccc12 | – | > 40 µM | > 40 µM | > 30 µM | 0% | > 40 µM | 0% | – | – | 6.65 µM | – | 5.03 µM | > 40 µM | 59% | Non-toxic | – | – | – | – |
| Cc1ccc(C(=O)c2nc(C(=O)O)cc3c2[nH]c2ccccc23)cc1 | – | > 40 µM | > 40 µM | 3.13 µM | 100% | > 40 µM | 100% | – | 35 | 0.5 µM | 17.7 µM | 6.27 µM | > 40 µM | – | – | inactive | – | – | – |
